Experimental findings from ChEMBL document CHEMBL4020705, “Investigation of aryl isonitrile compounds with potent, broad-spectrum antifungal activity” (Bioorg Med Chem, 2017) are described below.

Data set [1] concerns Candida albicans. The experiment in a line: Fungicidal activity against Candida albicans NR-29448 after 18 hrs. Type of data set: functional. To be noted: NR-29448, 18 h, read-out: MFC99.9. The method in brief: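 Starting from the MIC plate, 5 μL aliquots are taken from wells with no growth and spotted onto YPD agar. After 18 h at 37 °C, MFC is recorded as the concentration giving a >99.9% decrease in CFU.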

Data set [2] deals with Candida albicans. Nature of the data set: Antifungal activity against Candida albicans NR-29448 after 44 hrs by broth dilution assay. The data set is classed as functional. To be noted: NR-29448, 44 h. The essentials: (§1)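 Yeast broth microdilution per CLSI M27-A3, in RPMI-1640. Incubation is at 37 °C for at least 44 h. MIC is the lowest concentration with no visible growth, read by eye.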
On the technique in general: In broth dilution the organism is exposed to a series of concentrations in liquid medium.

The test system of data set [3] is Cryptococcus neoformans. Nature of the data set: Antifungal activity against Cryptococcus neoformans NR-41292 after 68 hrs by broth dilution assay. To be noted: NR-41292, 68 h. The data set is classed as functional. The essentials: (§2)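 Cryptococcus MIC follows CLSI M27-A3 broth dilution in RPMI-1640. Incubation is at 37 °C for 68 h, and the MIC is read by visual inspection.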

Data set [4] has as its system Pichia kudriavzevii. Nature of the data set: Antifungal activity against Candida krusei ATCC 34135 after 44 hrs by broth dilution assay. The data set is classed as functional. To be noted: ATCC 34135, 44 h. The essentials:
as §1

Data set [5] has as its system HRT-18 cell line. Nature of the data set: Cytotoxicity against human HRT18 cells assessed as cell viability at 128 uM after 2 hrs by MTS assay. The data set is classed as cell-based. Particulars: hrt-18, 2 h. The essentials: (§3)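 HRT-18 cells are grown in RPMI-1640 with 10% fetal horse serum at 37 °C, 5% CO2. Compounds are added in triplicate for 2 h, with DMSO-matched vehicle controls. MTS is then added for 4 h and absorbance read at 490 nm. Viability is given as % of DMSO control, mean ± SD. Two-way ANOVA with Dunnett's test.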
Background: Tetrazolium dyes change colour on reduction, which living cells bring about.

The test system of data set [6] is HRT-18 cell line. Nature of the data set: Cytotoxicity against human HRT18 cells assessed as cell viability at 256 uM after 2 hrs by MTS assay. Particulars: hrt-18, 2 h. Type of data set: cell-based. The method in brief: as §3
In data set [7] the test system is Cryptococcus gattii species complex. Nature of the data set: Antifungal activity against Cryptococcus gattii NR-43209 after 68 hrs by broth dilution assay. The data set is classed as functional, Cryptococcus bacillisporus. To be noted: NR-43209, 68 h. The method in brief: as §2
The subject of data set [8] is Candida albicans. The experiment in a line: Antifungal activity against Candida albicans ATCC 64124 after 44 hrs by broth dilution assay. The data set is classed as functional. To be noted: ATCC 64124, 44 h. The essentials: as §1
The test system of data set [9] is Aspergillus niger. Nature of the data set: Antifungal activity against Aspergillus niger ATCC 6275 after 44 hrs by broth dilution assay. To be noted: ATCC 6275, 44 h.
For data set [10], the system named is Candida tropicalis. The experiment in a line: Antifungal activity against Candida tropicalis ATCC 13803 after 44 hrs by broth dilution assay. The data set is classed as functional. To be noted: ATCC 13803, 44 h. The method in brief: as §1
For data set [11], the system named is Candida albicans. The experiment in a line: Antifungal activity against Candida albicans NR-29368 after 44 hrs by broth dilution assay. The data set is classed as functional. To be noted: NR-29368, 44 h. The essentials:
as §1

The test system of data set [12] is Pichia kudriavzevii. Nature of the data set: Antifungal activity against Candida krusei ATCC 14243 after 44 hrs by broth dilution assay. Particulars: ATCC 14243, 44 h. The data set is classed as functional. The method in brief:
as §1

Data set [13] relates to Candida tropicalis. The experiment in a line: Antifungal activity against Candida tropicalis ATCC 1369 after 44 hrs by broth dilution assay. Type of data set: functional. Particulars: ATCC 1369, 44 h. The method in brief: as §1
Data set [14] concerns Candida parapsilosis. The experiment in a line: Antifungal activity against Candida parapsilosis ATCC 22019 after 44 hrs by broth dilution assay. Particulars: Lodderomyces parapsilosis, ATCC 22019, 44 h. The data set is classed as functional. The essentials:
as §1

For data set [15], the system named is Nakaseomyces glabratus. The experiment in a line: Antifungal activity against Candida glabrata ATCC 66032 after 44 hrs by broth dilution assay. The data set is classed as functional. Particulars: ATCC 66032, 44 h. The essentials:
as §1

Data set [16] deals with Candida albicans. Nature of the data set: Antifungal activity against Candida albicans ATCC 27365 after 44 hrs by broth dilution assay. The data set is classed as functional. Particulars: ATCC 27365, 44 h. The essentials: as §1
The subject of data set [17] is Aspergillus fumigatus. The experiment in a line: Antifungal activity against Aspergillus fumigatus NR-35301 after 44 hrs by broth dilution assay. To be noted: NR-35301, 44 h.
Data set [18] deals with Candida albicans. Nature of the data set: Antifungal activity against Candida albicans ATCC MYA 573 after 44 hrs by broth dilution assay. To be noted: ATCC MYA 573, 44 h. The data set is classed as functional. The essentials:
as §1

Data set [19] relates to Aspergillus brasiliensis. Nature of the data set: Antifungal activity against Aspergillus brasiliensis ATCC 16404 after 44 hrs by broth dilution assay. Particulars: ATCC 16404, 44 h.
The subject of data set [20] is Cryptococcus gattii species complex. Nature of the data set: Antifungal activity against Cryptococcus gattii NR-43208 after 68 hrs by broth dilution assay. The data set is classed as functional, Cryptococcus bacillisporus. To be noted: NR-43208, 68 h. The method in brief:
as §2

For data set [21], the system named is Nakaseomyces glabratus. Nature of the data set: Antifungal activity against Candida glabrata ATCC MYA-2950 after 44 hrs by broth dilution assay. To be noted: ATCC MYA-2950, 44 h. The data set is classed as functional. The method in brief:
as §1

Data set [22] has as its system Aspergillus niger. The experiment in a line: Antifungal activity against Aspergillus niger ATCC 16888 after 44 hrs by broth dilution assay. To be noted: ATCC 16888, 44 h.
Data set [23] relates to Candida albicans. The experiment in a line: Antifungal activity against Candida albicans ATCC 29351 after 44 hrs by broth dilution assay. Particulars: ATCC 29351, 44 h. The data set is classed as functional. The essentials: as §1
Data set [24] has as its system Candida albicans. Nature of the data set: Antifungal activity against Candida albicans NR-29446 after 44 hrs by broth dilution assay. Particulars: NR-29446, 44 h. The data set is classed as functional. The method in brief: as §1
For data set [25], the system named is Aspergillus fumigatus. Nature of the data set: Antifungal activity against Aspergillus fumigatus NR-35302 after 44 hrs by broth dilution assay. To be noted: NR-35302, 44 h.

The MIC is the lowest concentration that inhibits growth of the organism. Lower therefore signals greater potency.

Converted amounts (≈) assume the structure as drawn.

In the case of `CC/C(=C\c1ccccc1)c1ccccc1`, the MFC in data set [1] is more than 64 µM. The compound further displayed an MIC in data set [2] of more than 64 µM.
Consider `N#Cc1ccccc1/C=C/c1ccccc1`, for which, in data set [1], the MFC was more than 64 µM. The MIC in data set [2] is more than 64 µM.
As to `Nc1ccccc1/C=C/c1ccccc1`, in data set [2], the MIC turned out to be 64 µM (≈ 12.5 µg/mL).
Take `N#Cc1ccc(/C=C/c2ccccc2)cc1`: the MIC in [3] was not above 0.5 µM; in [4], 16 µM (≈ 3.28 µg/mL); in data set [7], not above 0.5 µM; in [8] it was 2 µM (≈ 0.411 µg/mL); in [9], more than 64 µM; in data set [10], 4 µM (≈ 0.821 µg/mL). The MIC was determined as 2 µM (≈ 0.411 µg/mL) in data set [11]; 32 µM (≈ 6.57 µg/mL) in data set [12]; 16 µM (≈ 3.28 µg/mL) in data set [13]; 2 µM (≈ 0.411 µg/mL) in data set [2]; 2 µM (≈ 0.411 µg/mL) in data set [14]; 8 µM (≈ 1.64 µg/mL) in data set [15]. The minimum inhibitory concentration (MIC) is 1 µM (≈ 0.205 µg/mL) in data set [16]; 64 µM (≈ 13.1 µg/mL) in data set [17]; 1 µM (≈ 0.205 µg/mL) in data set [18]; more than 64 µM in data set [19]; not above 0.5 µM in [20]; 8 µM (≈ 1.64 µg/mL) in data set [21]. In addition, the MIC in [22] was more than 64 µM; in data set [23] it was 1 µM (≈ 0.205 µg/mL); in data set [24] it was 1 µM (≈ 0.205 µg/mL); in data set [25], 32 µM (≈ 6.57 µg/mL). In addition, the MFC in data set [1] was more than 64 µM. In addition, the Activity result in data set [5] and in data set [6] was “Non-Toxic” throughout.
Take `CC/C(=C\c1ccccc1C#N)c1ccc(OC)cc1`: the MFC in data set [1] is more than 64 µM. Also, the MIC in data set [2] was more than 64 µM.
`COc1cccc(/C=C/c2ccccc2C#N)c1` gave an MIC in data set [2] of 16 µM (≈ 3.76 µg/mL).
For the compound `N#Cc1ccccc1/C=C/c1ccc([N+](=O)[O-])cc1`, in [1], the MFC is 64 µM (≈ 16 µg/mL). Also, the MIC in data set [2] worked out at 8 µM (≈ 2 µg/mL).
On to `CCCCc1ccc(/C=C/c2ccccc2C#N)cc1`, for which the MFC in data set [1] was determined as 64 µM (≈ 16.7 µg/mL). Further, the MIC in [2] is 8 µM (≈ 2.09 µg/mL).
Taken in the same sequence, the figures for `N#Cc1cccc(/C=C/c2ccccc2)c1` were 32 µM (≈ 6.57 µg/mL) and 4 µM (≈ 0.821 µg/mL).
Consider `N#Cc1ccccc1C=C1CCCCC1`, for which the MFC in [1] was more than 64 µM. The same compound registered a minimum inhibitory concentration (MIC) in data set [2] of 4 µM (≈ 0.789 µg/mL).
As to `COc1ccc(/C=C/c2ccccc2C#N)cc1`, the MFC in data set [1] was more than 64 µM. Besides, in data set [2], the MIC is 1 µM (≈ 0.235 µg/mL).
In the case of `C/C(=C\c1ccccc1C#N)c1ccccc1`, the MFC in [1] was more than 64 µM. The MIC in data set [2] is 8 µM (≈ 1.75 µg/mL).
`N#Cc1ccccc1/C=C/c1ccc(F)cc1` registered an MIC in data set [2] of 64 µM (≈ 14.3 µg/mL).
`N#Cc1ccccc1-c1ccccc1`: the MFC in [1] is more than 64 µM. The MIC in [2] worked out at 0.5 µM (≈ 0.0896 µg/mL).
Take `OC(Cn1cncn1)(Cn1cncn1)c1ccc(F)cc1F` [FLUCONAZOLE]: the minimal inhibitory concentration (MIC) is 8 µM (≈ 2.45 µg/mL) in [3]; 64 µM (≈ 19.6 µg/mL) in data set [4]; 8 µM (≈ 2.45 µg/mL) in [7]; more than 64 µM in data set [8]; more than 64 µM in data set [9]; more than 64 µM in data set [10]. The MIC is more than 64 µM in [11]; 64 µM (≈ 19.6 µg/mL) in [12]; more than 64 µM in data set [13]; 0.5 µM (≈ 0.153 µg/mL) in data set [2]; more than 64 µM in data set [15]; 1 µM (≈ 0.306 µg/mL) in [16]. Further, the MIC in data set [17] is more than 64 µM; in data set [18] it was more than 64 µM; in data set [19], more than 64 µM; in data set [20], 8 µM (≈ 2.45 µg/mL); in data set [21], more than 64 µM; in [22], more than 64 µM. The minimal inhibitory concentration (MIC) is not above 0.5 µM in data set [23], more than 64 µM in [24] and more than 64 µM in data set [25]. Besides, the MFC in data set [1] was more than 64 µM.
